Data set [1] in a line: Metabolic stability in human liver microsomes assessed as intrinsic clearance. In general terms: Liver microsomes are vesicles of endoplasmic reticulum, rich in cytochrome P450 enzymes.
A short description of data set [2]: Lipophilicity, log D of compound. It counts as physicochemical. The following applies: octanol/water.
The nature of data set [3]: Half life in CD-1 mouse at 0.5 mg/kg, iv. The conditions noted are these: in vivo. It counts as ADME, organism-based. The method in brief:
(§1)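 CD-1 mice given a single 0.5 mg/kg IV dose in 10% DMSO, 10% Solutol, 80% water. Clearance, Vdss and half-life derived from plasma concentration–time data.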

Data set [4] is described as follows: Free drug concentration in mouse brain harboring Kcnt1 L/L mutant at 30 mg/kg, sc. It counts as ADME, organism-based. The conditions noted are these: in vivo.
Data set [5] in a line: Volume of distribution at steady state in CD-1 mouse at 0.5 mg/kg, iv. It counts as ADME, organism-based. The following applies: in vivo, read-out: Vdss. The method in brief:
as §1

A short description of data set [6]: Oral bioavailability in CD-1 mouse at 30 mg/kg. It counts as ADME, organism-based. The following applies: in vivo.
Data set [7] can be described thus: Free drug concentration in wildtype CD-1 mouse brain at 150 mg/kg, sc. The conditions noted are these: in vivo.
The nature of data set [8]: Clearance in CD-1 mouse at 0.5 mg/kg, iv. It counts as ADME, organism-based. The following applies: in vivo. The method in brief:
as §1

The structures appear in SMILES notation. Bounds are passed on as bounds.

On to `COC(C)(C)c1cc(-c2noc([C@H](C)NC(=O)c3cc(C(F)(F)F)nn3C)n2)ccn1`, for which the CLint in data set [1] amounted to 21 µL/min/mg. This molecule also displayed a logD in data set [2] of 3.8.

As to `C[C@H](NC(=O)c1cc(C(F)(F)F)nn1C)c1nc(-c2ccnc(C(F)(F)F)c2)no1`, in data set [1], the CLint was < 9.6 µL/min/mg. Further, the half-life in data set [3] is > 1200 min. Further, the “Drug uptake(free)” value in data set [4] is recorded as 270 nM. Further, in data set [5], the Vd is 1.88 L/kg. Besides, the bioavailability in data set [6] amounted to 100%. The molecule also came in with a Drug uptake in data set [7] of 1204 nM. In addition, the clearance in data set [8] worked out at 2 mL/min/kg. In data set [2], this molecule displayed a logD of 3.6.

`COc1cc(-c2noc([C@H](C)NC(=O)c3cc(C(F)(F)F)nn3C)n2)cc(C)n1`: the CLint in data set [1] is 10 µL/min/mg. Further, the logD in data set [2] was determined as 4.4.

As to `COCc1cc(-c2noc([C@H](C)NC(=O)c3cc(C(F)(F)F)nn3C)n2)ccn1`, in data set [1], the CLint is < 9.6 µL/min/mg. The logD in data set [2] turned out to be 3.

For the molecule `C[C@H](NC(=O)c1cc(C(F)(F)F)nn1C)c1nc(-c2ccnc(N(C)C)c2)no1`, in data set [1], the CLint is 56 µL/min/mg. This molecule displayed a logD in data set [2] of 3.9.

Take `C[C@H](NC(=O)c1cc(C(F)(F)F)nn1C)c1nc(-c2ccnc(C3CC3)c2)no1`: the CLint in data set [1] is < 9.6 µL/min/mg. In addition, the logD in data set [2] amounted to 4.1.

For the molecule `COc1cc(-c2noc([C@H](C)NC(=O)c3cc(C(F)(F)F)nn3C)n2)ccn1`, the CLint in data set [1] was < 9.6 µL/min/mg. In data set [2], this molecule displayed a logD of 3.4.

For the molecule `C[C@H](NC(=O)c1cc(C(F)(F)F)nn1C)c1nc(-c2ccnc(N3CCCC3)c2)no1`, the CLint in data set [1] was found to be 48 µL/min/mg. In data set [2], the logD was found to be 4.2.

Turning to `C[C@H](NC(=O)c1cc(C(F)(F)F)nn1C)c1nc(-c2ccnc(C(F)F)c2)no1`, in data set [1], the CLint is < 9.6 µL/min/mg. The molecule also gave a logD in data set [2] of 3.4.

Turning to `Cc1cc(-c2noc([C@H](C)NC(=O)c3cc(C(F)(F)F)nn3C)n2)ccn1`, the CLint in data set [1] was < 9.6 µL/min/mg. Besides, the logD in data set [2] turned out to be 3.3.

With `CNc1cc(-c2noc([C@H](C)NC(=O)c3cc(C(F)(F)F)nn3C)n2)ccn1`, in data set [1], the CLint is 28 µL/min/mg. Moreover, the logD in data set [2] was 3.4.

For orientation: logD means the decadic logarithm of the distribution of all forms, ionised or not, between an organic phase and buffer at a given pH. As a reminder, the half-life is the time needed for the level to fall by half in the phase considered. By bioavailability is commonly meant the share of a dose that reaches the circulation, judged against a reference dose that is usually intravenous. Read a high bioavailability as much systemic uptake. What is called clearance is the rate of elimination divided by the concentration. Low values mean a low capacity for elimination, high ones a high capacity for elimination.

The values are drawn from ChEMBL document CHEMBL4706729, “Discovery of the First Orally Available, Selective K1.1 Inhibitor: In Vitro and In Vivo Activity of an Oxadiazole Series” (ACS Med Chem Lett, 2021).
